Test results as given in ChEMBL document CHEMBL4808182, “Discovery of the Soluble Guanylate Cyclase Activator Runcaciguat (BAY 1101042)” (J Med Chem, 2021).

Key:
[1] = Plasma clearance in iv dosed cynomolgus monkey measured up to 24 hrs by LC-MS analysis; assay type: ADME, organism-based, Macaca fascicularis
[2] = biological target: T1, Guanylate cyclase soluble subunit alpha-1 (Rattus norvegicus) (UniProt P19686); assay: Activation of recombinant rat sGC alpha1 subunit expressed in CHO cells assessed as induction of [32P-cGMP] formation using alpha-[32P-GTP] as substrate measured after 6 mins by luminescence assay; assay type: cell-based; conditions: filed as activator
T1 sequence (whole entry): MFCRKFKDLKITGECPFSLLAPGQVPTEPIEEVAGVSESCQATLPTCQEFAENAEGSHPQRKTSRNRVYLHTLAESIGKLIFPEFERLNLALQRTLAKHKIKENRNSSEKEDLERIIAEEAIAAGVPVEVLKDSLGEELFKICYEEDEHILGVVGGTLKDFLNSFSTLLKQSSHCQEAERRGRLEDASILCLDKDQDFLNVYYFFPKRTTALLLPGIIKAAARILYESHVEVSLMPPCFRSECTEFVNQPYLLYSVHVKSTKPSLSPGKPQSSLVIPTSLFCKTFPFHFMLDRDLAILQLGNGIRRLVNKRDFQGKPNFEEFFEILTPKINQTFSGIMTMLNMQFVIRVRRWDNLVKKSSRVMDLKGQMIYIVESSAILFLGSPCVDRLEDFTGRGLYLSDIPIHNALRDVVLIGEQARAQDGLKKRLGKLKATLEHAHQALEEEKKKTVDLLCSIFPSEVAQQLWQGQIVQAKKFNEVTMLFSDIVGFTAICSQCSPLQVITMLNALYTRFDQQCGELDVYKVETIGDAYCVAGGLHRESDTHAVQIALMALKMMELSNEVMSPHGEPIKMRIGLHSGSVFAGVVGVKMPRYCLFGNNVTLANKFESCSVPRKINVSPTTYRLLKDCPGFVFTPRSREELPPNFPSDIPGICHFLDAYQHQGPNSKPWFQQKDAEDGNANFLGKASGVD

[3] = Plasma clearance in iv dosed Beagle dog measured up to 24 hrs by LC-MS analysis; assay type: ADME, organism-based, Canis lupus familiaris
[4] = Clearance in Wistar rat at 0.3 mg/kg, iv measured up to 24 hrs by LC-MS analysis; assay type: ADME, organism-based; conditions: in vivo
In short: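 Rats dosed iv at 0.3 mg/kg; blood clearance determined.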

[5] = biological target: T1, Guanylate cyclase soluble subunit alpha-1 (Rattus norvegicus); assay: Activation of recombinant rat sGC alpha1 subunit expressed in CHO cells assessed as induction of [32P-cGMP] formation by measuring efficacy using alpha-[32P-GTP] as substrate measured after 6 mins by luminescence assay relative to control; assay type: cell-based
Cytochrome P450 3A4 = Cytochrome P450 3A4 (Homo sapiens, UniProt P08684); assay: Induction of CYP3A4 in human hepatocytes at > 10000 ng/ml using phenacetin as substrate incubated for 60 mins by LC-MS/MS analysis; assay type: ADME, cell-based, Hepatocyte; conditions: 1 h
Cytochrome P450 1A2 = biological target: T2, Cytochrome P450 1A2 (Homo sapiens, UniProt P05177); assay: Induction of CYP1A2 in human hepatocytes at > 10000 ng/ml using phenacetin as substrate incubated for 60 mins by LC-MS/MS analysis; assay type: ADME, cell-based, Hepatocyte; conditions: 1 h
T2 sequence (P05177 whole entry): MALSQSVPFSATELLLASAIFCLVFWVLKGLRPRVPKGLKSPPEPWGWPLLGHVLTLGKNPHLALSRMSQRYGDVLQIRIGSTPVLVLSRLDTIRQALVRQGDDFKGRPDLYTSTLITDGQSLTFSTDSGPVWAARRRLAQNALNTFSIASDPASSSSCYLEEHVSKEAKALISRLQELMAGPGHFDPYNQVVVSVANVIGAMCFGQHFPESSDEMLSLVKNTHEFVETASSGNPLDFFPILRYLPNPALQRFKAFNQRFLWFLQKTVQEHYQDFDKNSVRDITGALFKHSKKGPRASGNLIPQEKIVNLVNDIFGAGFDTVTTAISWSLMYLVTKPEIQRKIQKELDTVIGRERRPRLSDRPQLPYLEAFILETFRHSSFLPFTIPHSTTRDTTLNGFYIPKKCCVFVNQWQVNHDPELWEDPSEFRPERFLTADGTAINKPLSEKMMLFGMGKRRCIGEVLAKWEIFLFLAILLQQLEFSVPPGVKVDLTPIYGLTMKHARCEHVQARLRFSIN

[6] = Induction of CYP3A4 in human hepatocytes using phenacetin as substrate incubated for 60 mins by LC-MS/MS analysis; conditions: 1 h
[7] = Activation of recombinant rat sGC expressed in CHO cells by luminescence assay; assay type: cell-based; conditions: CHO
In short: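 Stable CHO reporter cell line overexpressing rat sGC; cGMP formation read as luminescence. EC50 from concentration–response. MEC taken as lowest concentration giving at least threefold increase in basal luminescence.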

Sequence of Cytochrome P450 3A4 (P08684 whole entry): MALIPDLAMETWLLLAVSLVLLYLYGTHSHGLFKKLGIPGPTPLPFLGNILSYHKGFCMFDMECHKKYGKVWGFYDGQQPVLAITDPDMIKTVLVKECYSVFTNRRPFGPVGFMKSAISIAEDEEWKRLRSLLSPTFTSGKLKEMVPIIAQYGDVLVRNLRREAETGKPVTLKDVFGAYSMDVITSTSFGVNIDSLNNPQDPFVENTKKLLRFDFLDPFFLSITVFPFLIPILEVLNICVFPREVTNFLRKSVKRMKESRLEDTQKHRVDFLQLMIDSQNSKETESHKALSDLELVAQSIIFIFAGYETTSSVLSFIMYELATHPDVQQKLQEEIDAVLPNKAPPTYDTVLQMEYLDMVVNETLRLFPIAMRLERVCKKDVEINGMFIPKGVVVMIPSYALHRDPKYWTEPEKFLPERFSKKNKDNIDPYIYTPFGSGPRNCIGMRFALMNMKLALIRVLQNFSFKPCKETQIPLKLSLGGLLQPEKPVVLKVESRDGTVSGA

Compound | MEC [2] [nM] | further results
C[C@H]([C@H](C(=O)Nc1ccc(Cl)c(CC2(C(=O)O)CC2)c1)c1ccc(Cl)cc1)C(F)(F)F | 300 | Efficacy [5]: 1.2%
Cc1c(CCC(=O)O)cccc1NC(=O)C(c1ccc(Cn2ncccc2=O)cc1)C1CCCC1 (racemic) | 1000 | –
CCN(C)C(C(=O)Nc1cccc(CCC(=O)O)c1C)c1ccc(CN2N=C(c3ccccc3)OCC2=O)cc1 (configuration not stated) | 300 | –
CC[C@@H](C)[C@H](C(=O)Nc1cccc(CCC(=O)O)c1C)N1CCC(CN2N=C(c3ccccc3)OCC2=O)CC1 | 30 | –
Cc1c(CCC(=O)O)cccc1NC(=O)[C@H](c1ccc(CN2N=C(c3ccccc3)OCC2=O)cc1)[C@@H](C)C(F)(F)F | 3 | –
CC[C@@H](C)[C@H](C(=O)Nc1cccc(CCC(=O)O)c1C)c1ccc(CN2N=C(c3ccccc3)OCC2=O)cc1 | 1 | –
CC[C@H](C)[C@H](C(=O)Nc1cccc(CCC(=O)O)c1C)N1CCC(CN2N=C(c3ccccc3)OCC2=O)CC1 | 7 | –
Cc1c(CCC(=O)O)cccc1NC(=O)[C@H](c1ccc(Cn2nc(C(F)(F)F)ccc2=O)cc1)C1CCCC1 | 3 | –
CCc1ccc([C@@H](C(=O)Nc2cc(C3(CC(=O)O)CC3)ccc2F)[C@@H](C)C(F)(F)F)cc1 | 10 | Activity [6]: 31 nM; Efficacy ([5]; filed as activator): 43%; EC50 [7]: 0.111 µM
C[C@H]([C@H](C(=O)Nc1cc(C2(CC(=O)O)COC2)ccc1Cl)c1ccc(Cl)cc1)C(F)(F)F | 3 | Activity [6]: 2245 nM; Efficacy ([5]; filed as activator): 52%; EC50 [7]: 0.07 µM

Second part, led by results:

MEC [2] [nM] | Compound | further results
1 | O=C(Nc1cccc(CC2(C(=O)O)CC2)c1)[C@H](c1ccc(CN2N=C(c3ccccc3)OCC2=O)cc1)C1CCCC1 | clearance [1]: 1.8 L/h/kg; clearance [3]: 0.82 L/h/kg; clearance [4]: 3.3 L/h/kg
1000 | Cc1c(CCC(=O)O)cccc1NC(=O)C(c1ccc(CN2CCOC(c3ccccc3)=N2)cc1)C1CCCC1 (racemic) | –
10 | O=C(O)c1ccc(CNC(=O)C(c2ccc(CN3N=C(c4ccccc4)OCC3=O)cc2)C2CCCC2)cc1 (racemic) | –
3 | C[C@H]([C@H](C(=O)Nc1cccc(CCC(=O)O)c1)c1ccc(CN2N=C(c3ccccc3)OCC2=O)cc1)C(F)(F)F | clearance [1]: 1 L/h/kg; clearance [3]: 1.4 L/h/kg; clearance [4]: 1.62 L/h/kg
10000 | CN(C(=O)C(c1ccc(CN2N=C(c3ccccc3)OCC2=O)cc1)C1CCCC1)c1cccc(CCC(=O)O)c1 (configuration not stated) | –
3000 | Cc1c(CCC(=O)O)cccc1C(=O)NC(c1ccc(CN2N=C(c3ccccc3)OCC2=O)cc1)C1CCCC1 (configuration not stated) | –
100 | O=C(O)CCCCCNC(=O)[C@H](c1ccc(CN2N=C(c3ccccc3)OCC2=O)cc1)C1CCCC1 | –
30 | CC(C)(Cc1cccc(NC(=O)[C@H](c2ccc(CN3N=C(c4ccccc4)OCC3=O)cc2)C2CCCC2)c1)C(=O)O | –
10 | O=C(NCCCCC1(C(=O)O)CC1)[C@H](c1ccc(CN2N=C(c3ccccc3)OCC2=O)cc1)C1CCCC1 | clearance [1]: 1.4 L/h/kg; clearance [3]: 1.8 L/h/kg; clearance [4]: 0.31 L/h/kg
10 | O=C(O)CCc1cccc(NC(=O)[C@H](c2ccc(CN3N=C(c4ccccc4)OCC3=O)cc2)C2CCCC2)c1 | clearance [1]: 0.86 L/h/kg; Activity (Cytochrome P450 3A4): Not Active; clearance [3]: 0.16 L/h/kg; Activity (Cytochrome P450 1A2): Not Active; clearance [4]: 3.85 L/h/kg
100 | CC(C)(CCCCNC(=O)[C@H](c1ccc(CN2N=C(c3ccccc3)OCC2=O)cc1)C1CCCC1)C(=O)O | –
